ChEMBL document CHEMBL2390857 (J Med Chem, 2013)
Each block holds one molecule with its values, some of them ahead of it. Calls of active or inactive are those of the source. The rule behind the calls is not given here.

What was measured:
LNCaP [1] = test: Down regulation of AR protein expression in human LNCAP cells at 15 uM after 24 hrs by Western blotting analysis; type: functional, cell-based
Outline: (§1)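 LNCaP cells exposed to 15 μM compound for 24 h. Whole-cell lysates made in RIPA buffer with protease and phosphatase inhibitors, protein measured by Bradford, run on SDS-PAGE and transferred to nitrocellulose. AR probed, bands detected by chemiluminescence and normalized to β-actin by densitometry. Blots run in duplicate or triplicate.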

[2] = Down regulation of truncated AR-3 expression in human CWR22Rv1 by Western blotting analysis; type: functional; settings: CWR22R
Outline: (§2)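 CWR22Rv1 cells, which carry endogenous splice variant AR-3, exposed to 15 μM compound for 24 h. Lysates prepared in RIPA buffer with inhibitors and separated by SDS-PAGE. Full-length AR and AR-3 detected with specific antibodies by chemiluminescence, normalized to β-actin. Blots done in duplicate or triplicate.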

CWR22R = test: Induction of apoptosis in human CWR22Rv1 cells assessed as induction of PARP cleavage; type: functional, cell-based
LNCaP [3] = test: Induction of apoptosis in human LNCAP cells assessed as induction of PARP cleavage; type: functional, cell-based
LNCaP [4] = test: Cytotoxicity against human LNCAP cells after 7 days by MTT assay; type: functional; settings: 168 h
[5] = Down regulation of full length AR expression in human CWR22Rv1 by Western blotting analysis; type: functional; settings: CWR22R; outline: as §2
LNCaP [6] = test: Upregulation of AR protein expression in human LNCAP cells at 15 uM after 24 hrs by Western blotting analysis; type: functional, cell-based; outline: as §1
[7] = biological target: T1, Androgen receptor (Homo sapiens) (UniProt P10275); test: Displacement of [3H]R1881 from AR in human LNCaP cells at 0.1 nM to 30000 nM after 2 hrs by scintillation counting analysis; type: cell-based
T1 sequence (whole entry): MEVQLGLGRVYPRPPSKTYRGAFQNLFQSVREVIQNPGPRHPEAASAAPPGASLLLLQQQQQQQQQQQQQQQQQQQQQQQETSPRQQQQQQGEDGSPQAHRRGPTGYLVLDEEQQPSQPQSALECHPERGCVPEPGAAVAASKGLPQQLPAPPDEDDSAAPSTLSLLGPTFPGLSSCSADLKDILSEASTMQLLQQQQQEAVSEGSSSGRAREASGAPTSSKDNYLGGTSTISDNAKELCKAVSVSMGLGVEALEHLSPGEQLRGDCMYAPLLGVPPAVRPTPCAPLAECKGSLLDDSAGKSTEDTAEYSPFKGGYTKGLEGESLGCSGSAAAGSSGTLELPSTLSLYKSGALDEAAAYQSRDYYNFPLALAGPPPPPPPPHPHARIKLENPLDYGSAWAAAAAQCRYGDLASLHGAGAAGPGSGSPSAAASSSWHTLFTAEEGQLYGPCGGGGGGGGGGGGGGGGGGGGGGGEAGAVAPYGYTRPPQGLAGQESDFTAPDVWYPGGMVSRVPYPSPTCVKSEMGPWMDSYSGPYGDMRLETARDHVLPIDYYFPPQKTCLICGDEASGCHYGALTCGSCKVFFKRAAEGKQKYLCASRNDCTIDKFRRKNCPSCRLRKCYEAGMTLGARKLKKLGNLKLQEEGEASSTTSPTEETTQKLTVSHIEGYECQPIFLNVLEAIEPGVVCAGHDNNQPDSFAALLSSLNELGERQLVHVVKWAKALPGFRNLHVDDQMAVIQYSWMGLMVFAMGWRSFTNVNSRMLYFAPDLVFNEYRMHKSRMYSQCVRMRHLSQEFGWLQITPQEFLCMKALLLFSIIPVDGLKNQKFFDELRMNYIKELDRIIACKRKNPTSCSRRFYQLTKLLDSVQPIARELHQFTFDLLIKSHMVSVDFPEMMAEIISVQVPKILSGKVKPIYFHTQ
Outline: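 Whole-cell competitive binding in LNCaP cells plated on poly-L-lysine-coated wells (2–3 × 10^5 per well) in steroid-free medium. […] Incubated 2 h at 37 °C, washed, solubilized in SDS/glycerol DPBS, radioactivity counted by scintillation.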

[8] = biological target: T2, Steroid 17-alpha-hydroxylase/17,20 lyase (Homo sapiens, UniProt P05093); test: Inhibition of human truncated CYP17A1 expressed in Escherichia coli
T2 sequence (P05093 whole entry): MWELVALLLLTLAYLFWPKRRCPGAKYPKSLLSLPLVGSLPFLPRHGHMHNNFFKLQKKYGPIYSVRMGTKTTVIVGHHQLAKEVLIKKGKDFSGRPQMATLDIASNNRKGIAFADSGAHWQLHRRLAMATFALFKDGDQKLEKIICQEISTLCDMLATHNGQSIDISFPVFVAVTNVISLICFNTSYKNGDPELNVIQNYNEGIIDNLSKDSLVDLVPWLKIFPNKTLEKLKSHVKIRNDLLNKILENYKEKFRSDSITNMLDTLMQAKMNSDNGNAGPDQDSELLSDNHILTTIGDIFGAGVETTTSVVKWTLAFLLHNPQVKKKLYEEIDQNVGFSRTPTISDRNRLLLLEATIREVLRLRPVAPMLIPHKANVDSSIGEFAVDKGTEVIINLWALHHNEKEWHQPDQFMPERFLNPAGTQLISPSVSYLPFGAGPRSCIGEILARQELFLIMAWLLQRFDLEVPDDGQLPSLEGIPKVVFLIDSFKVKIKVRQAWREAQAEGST
Outline: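 Purified truncated human CYP17A1 (CYP171dH), expressed in E. coli, assayed for 17α-hydroxylase activity following a previously reported procedure. […] Reference CYP17 inhibitors were run in the same system as positive controls.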

SMILES: C[C@]12CCC(=O)C=C1CC[C@@H]1[C@@H]2CC[C@]2(C)C(n3cnc4ccccc43)=CC[C@@H]12
Activity (LNCaP [1]): Active
Activity [2]: Active
Activity (CWR22R): Active
Activity (LNCaP [3]): Active
GI50 (LNCaP [4]): 2.64 µM
Activity [5]: Active

SMILES: C[C@]12CC[C@H](O)CC1=CC[C@@H]1[C@@H]2CC[C@]2(C)C(n3cnc4cc5ccccc5cc43)=CC[C@@H]12
Activity (LNCaP [6]): Active
GI50 (LNCaP [4]): 37.1 µM

inhibition [7]: Active
SMILES: C[C@]12CC[C@H](O)CC1=CC[C@@H]1[C@@H]2CC[C@]2(C)C(n3ccc4ccccc43)=CC[C@@H]12
Activity (LNCaP [6]): Active
GI50 (LNCaP [4]): > 100 µM

SMILES: C[C@]12CC[C@H](O)CC1C=C[C@@H]1[C@@H]2CC[C@]2(C)C(c3cccnc3)=CC[C@@H]12 (some centres undefined)
GI50 (LNCaP [4]): 1.97 µM
IC50 [8]: 0.206 µM

SMILES: CNC(=O)c1ccc(N2C(=S)N(c3ccc(C#N)c(C(F)(F)F)c3)C(=O)C2(C)C)cc1F
Activity [2]: inactive
Activity [5]: inactive

SMILES: C[C@]12CC[C@H](OS(C)(=O)=O)CC1=CC[C@@H]1[C@@H]2CC[C@]2(C)C(n3cnc4ccccc43)=CC[C@@H]12
GI50 (LNCaP [4]): 42.1 µM

SMILES: C[C@]12CC[C@H](O)CC1=CC[C@@H]1[C@@H]2CC[C@]2(C)C(n3cnc4ccccc43)=C(CNc3ccccc3)C[C@@H]12
GI50 (LNCaP [4]): 22.1 µM

SMILES: C[C@]12CC[C@H](OC(=O)COCC(=O)O)CC1=CC[C@@H]1[C@@H]2CC[C@]2(C)C(n3cnc4ccccc43)=CC[C@@H]12
GI50 (LNCaP [4]): 9.13 µM

SMILES: Cc1nccn1C(=O)O[C@H]1CC[C@@]2(C)C(=CC[C@@H]3[C@@H]2CC[C@]2(C)C(n4cnc5ccccc54)=CC[C@@H]32)C1
Activity (LNCaP [1]): Active
Activity (CWR22R): Active
Activity (LNCaP [3]): Active
GI50 (LNCaP [4]): 5.34 µM

SMILES: C[C@]12CC[C@H](OC(=O)n3cncn3)CC1=CC[C@@H]1[C@@H]2CC[C@]2(C)C(n3cnc4ccccc43)=CC[C@@H]12
Activity (LNCaP [6]): Active
GI50 (LNCaP [4]): 6.67 µM

SMILES: C[C@]12CC/C(=N\O)C=C1CC[C@@H]1[C@@H]2CC[C@]2(C)C(n3cnc4ccccc43)=CC[C@@H]12
GI50 (LNCaP [4]): 2.03 µM

SMILES: Cc1ccc(S(=O)(=O)O[C@H]2CC[C@@]3(C)C(=CC[C@@H]4[C@@H]3CC[C@]3(C)C(n5cnc6ccccc65)=CC[C@@H]43)C2)cc1
GI50 (LNCaP [4]): 47.2 µM

SMILES: C[C@]12CCC(=O)CC1=CC[C@@H]1[C@@H]2CC[C@]2(C)C(n3cnc4ccccc43)=CC[C@@H]12
GI50 (LNCaP [4]): 16 µM

SMILES: C[C@]12CC/C(=N/O)C=C1CC[C@@H]1[C@@H]2CC[C@]2(C)C(n3cnc4ccccc43)=CC[C@@H]12
GI50 (LNCaP [4]): 1.95 µM

SMILES: CC(C)CCNCC1=C(n2cnc3ccccc32)[C@@]2(C)CC[C@H]3[C@@H](CC=C4C[C@@H](O)CC[C@@]43C)[C@@H]2C1
GI50 (LNCaP [4]): 18.3 µM
